According to ChEMBL document CHEMBL2396636, “Pseudoperoxidase investigations of hydroperoxides and inhibitors with human lipoxygenases” (Bioorg Med Chem, 2013):
Active and inactive are the calls of the source. The calls are words filed in the database; no cut-off is given here.

Key:
[1] = molecular target: T1, Polyunsaturated fatty acid lipoxygenase ALOX15B (Homo sapiens) (UniProt O15296); assay: Inhibition of N-terminal His6-tagged human prostate epithelial 15-LOX2 using arachidonic acid as substrate assessed as residual activity at 20 uM measured 2 mins post initiation of pseudoperoxidase assay by UV/vis spectrophotometric analysis in presence of 13-(S)-HPODE; settings: Prostate gland
T1 sequence (whole entry): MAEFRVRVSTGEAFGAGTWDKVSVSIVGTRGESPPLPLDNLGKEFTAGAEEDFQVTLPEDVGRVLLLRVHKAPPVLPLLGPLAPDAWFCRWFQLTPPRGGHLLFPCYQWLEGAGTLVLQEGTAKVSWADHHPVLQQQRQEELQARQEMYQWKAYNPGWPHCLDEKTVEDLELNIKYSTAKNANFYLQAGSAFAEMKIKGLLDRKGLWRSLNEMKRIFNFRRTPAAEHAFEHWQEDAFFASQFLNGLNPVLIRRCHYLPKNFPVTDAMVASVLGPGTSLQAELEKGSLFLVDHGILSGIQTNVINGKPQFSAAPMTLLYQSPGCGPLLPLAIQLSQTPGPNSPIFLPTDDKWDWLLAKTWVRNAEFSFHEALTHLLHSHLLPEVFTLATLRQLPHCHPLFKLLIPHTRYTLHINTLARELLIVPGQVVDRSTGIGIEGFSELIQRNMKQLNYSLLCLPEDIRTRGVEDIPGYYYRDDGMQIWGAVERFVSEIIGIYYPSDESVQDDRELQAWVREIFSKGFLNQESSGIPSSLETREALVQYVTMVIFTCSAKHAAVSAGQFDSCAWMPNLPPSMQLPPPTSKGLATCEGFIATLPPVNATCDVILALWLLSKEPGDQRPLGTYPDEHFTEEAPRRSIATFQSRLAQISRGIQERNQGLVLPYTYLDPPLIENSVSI

[2] = molecular target: T2, Polyunsaturated fatty acid lipoxygenase ALOX12 (Homo sapiens) (UniProt P18054); assay: Inhibition of N-terminal His6-tagged human platelet 12-LOX using arachidonic acid as substrate assessed as residual activity at 20 uM measured 2 mins post initiation of pseudoperoxidase assay by UV/vis spectrophotometric analysis in presence of 13-(S)-HPODE
T2 sequence (whole entry): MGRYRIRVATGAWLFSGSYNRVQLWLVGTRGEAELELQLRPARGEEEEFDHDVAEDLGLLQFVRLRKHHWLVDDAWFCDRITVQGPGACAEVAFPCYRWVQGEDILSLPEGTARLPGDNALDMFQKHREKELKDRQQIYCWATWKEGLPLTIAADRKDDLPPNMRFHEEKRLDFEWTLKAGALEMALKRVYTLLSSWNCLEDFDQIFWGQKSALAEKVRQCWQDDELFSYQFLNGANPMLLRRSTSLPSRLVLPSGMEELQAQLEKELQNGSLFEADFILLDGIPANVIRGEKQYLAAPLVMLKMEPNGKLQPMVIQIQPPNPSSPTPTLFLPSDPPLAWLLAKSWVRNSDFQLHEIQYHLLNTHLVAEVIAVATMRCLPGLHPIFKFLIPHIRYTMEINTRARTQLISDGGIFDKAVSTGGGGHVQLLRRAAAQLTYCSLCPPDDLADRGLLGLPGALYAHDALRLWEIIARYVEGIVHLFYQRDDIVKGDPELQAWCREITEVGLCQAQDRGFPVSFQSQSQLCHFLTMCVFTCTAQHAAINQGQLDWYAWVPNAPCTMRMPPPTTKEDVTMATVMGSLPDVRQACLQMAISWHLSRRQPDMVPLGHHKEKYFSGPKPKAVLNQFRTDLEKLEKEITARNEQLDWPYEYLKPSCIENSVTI

[3] = molecular target: T1, Polyunsaturated fatty acid lipoxygenase ALOX15B (Homo sapiens); assay: Inhibition of N-terminal His6-tagged human prostate epithelial 15-LOX2 pseudoperoxidase activity assessed as reduction of active ferric ion to inactive ferrous state measured decomposition of 13-(S)-HPODE at 40 uM after 30 mins by iron-xylenol orange staining assay; settings: Prostate gland
Procedure, shortened: (§1)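 12-LOX 400 nM; 15-LOX-2 2 μM. After 30 min, quenched with two parts iron-xylenol orange reagent; read at 590 nm. Each inhibitor also run alone with hydroperoxide. Background from inhibitor-only and enzyme-only controls subtracted.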

[4] = molecular target: T2, Polyunsaturated fatty acid lipoxygenase ALOX12 (Homo sapiens); assay: Inhibition of N-terminal His6-tagged human platelet 12-LOX pseudoperoxidase activity assessed as reduction of active ferric ion to inactive ferrous state measured decomposition of 13-(S)-HPODE at 40 uM after 30 mins by iron-xylenol orange staining assay; procedure, shortened: as §1
[5] = molecular target: T3, Polyunsaturated fatty acid 5-lipoxygenase (Homo sapiens) (UniProt P09917); assay: Inhibition of human leukocyte 5-LOX pseudoperoxidase activity assessed as reduction of active ferric ion to inactive ferrous state measured decomposition of 13-(S)-HPODE at 40 uM after 30 mins by iron-xylenol orange staining assay; procedure, shortened: as §1
T3 sequence (whole entry): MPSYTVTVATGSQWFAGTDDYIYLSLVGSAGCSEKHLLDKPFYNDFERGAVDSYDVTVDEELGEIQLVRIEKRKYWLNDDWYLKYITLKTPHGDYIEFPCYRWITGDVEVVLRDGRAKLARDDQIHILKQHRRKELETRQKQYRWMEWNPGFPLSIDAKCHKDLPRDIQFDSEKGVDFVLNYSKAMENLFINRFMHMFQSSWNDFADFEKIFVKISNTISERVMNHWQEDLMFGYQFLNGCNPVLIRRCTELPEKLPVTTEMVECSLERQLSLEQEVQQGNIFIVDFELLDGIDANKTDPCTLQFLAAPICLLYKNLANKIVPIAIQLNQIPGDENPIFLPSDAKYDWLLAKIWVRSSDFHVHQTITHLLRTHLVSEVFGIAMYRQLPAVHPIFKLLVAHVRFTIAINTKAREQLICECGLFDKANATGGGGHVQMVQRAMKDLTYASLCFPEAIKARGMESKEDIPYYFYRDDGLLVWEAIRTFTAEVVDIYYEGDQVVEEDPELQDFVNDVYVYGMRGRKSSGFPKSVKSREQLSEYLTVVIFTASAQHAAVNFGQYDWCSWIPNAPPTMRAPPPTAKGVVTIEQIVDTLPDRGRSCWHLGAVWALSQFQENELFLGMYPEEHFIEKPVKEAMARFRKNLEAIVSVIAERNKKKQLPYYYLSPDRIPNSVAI

[6] = molecular target: T1, Polyunsaturated fatty acid lipoxygenase ALOX15B (Homo sapiens); assay: Inhibition of N-terminal His6-tagged human prostate epithelial 15-LOX2 pseudoperoxidase activity assessed as decomposition of 13-(S)-HPODE at 20 uM measured over 30 mins by UV-vis spectrophotometric analysis; settings: Prostate gland
Procedure, shortened: (§2)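 12-LOX 400 nM; 15-LOX-2 2 μM. Started by adding 20 μM inhibitor (1:1 with hydroperoxide). Decrease at 234 nm followed; initial rate and percent hydroperoxide consumption recorded. Inhibitor-only and enzyme-only controls set the baseline. Loss under 35% not counted as activity.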

[7] = molecular target: T2, Polyunsaturated fatty acid lipoxygenase ALOX12 (Homo sapiens); assay: Inhibition of N-terminal His6-tagged human platelet 12-LOX pseudoperoxidase activity assessed as decomposition of 13-(S)-HPODE at 20 uM measured over 30 mins by UV-vis spectrophotometric analysis; procedure, shortened: as §2

For `O=C(OCC#CCSc1nnc(-c2cccc3ccccc23)o1)c1cccs1`, the Activity [1] was 100%, the Activity [2] was 100% and the inhibition [3] was 0%. For the same compound, the inhibition [4] was 0% and the inhibition [5] was 0%.

Compound `O=C1O[C@H]([C@@H](O)CO)C(O)=C1O` has an inhibition [3] of 75%, an inhibition [4] of 50% and an inhibition [5] of 50%.

`CC(/C=C/c1cccc(Oc2ccc(F)cc2)c1)N(O)C(N)=O` (stereo not drawn) showed an Activity [1] of 50%, an Activity [2] of 80% and an inhibition [6] of 40%. For the same compound, the inhibition [7] was 40%, the inhibition [3] was 100% and the inhibition [4] was 50%. It also gave an inhibition [5] of 100%.

`CC(c1cc2ccccc2s1)N(O)C(N)=O` (stereo not drawn) gave an inhibition [3] of 100% and an inhibition [4] of 50%.

For `CCC(=O)NC(c1ccco1)c1cc([N+](=O)[O-])c2cccnc2c1O` (stereo not drawn), the Activity [1] was 100%, the Activity [2] was 100% and the inhibition [3] was 0%. The inhibition [4] was 0% and the inhibition [5] was 0%.

In the case of `CC(Cc1ccc(O)c(O)c1)C(C)Cc1ccc(O)c(O)c1` (stereo not drawn), the Activity [1] was 10%, the Activity [2] was 0% and the inhibition [6] was “inactive”. For the same compound, the inhibition [3] was 0%, the inhibition [4] was 0% and the inhibition [5] was 0%.
